Experimental data of several laboratories.
Each line is one published result; the experiments were not run side by side.
Target: Calcium/calmodulin-dependent protein kinase type II subunit alpha (CAMK2A, Homo sapiens, UniProt Q9UQM7)

| SMILES | observed | mode | technique | concentration | endpoint | result |
| --- | --- | --- | --- | --- | --- | --- |
| O=C(Nc1cccnn1)N1CCN([C@@H]2CCOc3cc(C(F)(F)F)ccc32)CC1 | cell-free assay |  |  | 20 µM | inhibition | 3% |
| COc1ncccc1-c1cnn2ccc(N3CCN(C(=O)OC(C)C)CC3)nc12 | binding |  | competition with immobilised ligand | 1 µM | remaining binding | 70% |
| N#CC1(c2ccccn2)CCN(Cc2cc(C(=O)O)c(=O)n3ccccc23)CC1 | cell-free assay |  | competition with immobilised ligand | 1 µM | remaining binding | 83% |
| Cc1nn(C)cc1-c1nc2c(N3CCN(Cc4ccc(Cl)cc4)CC3)c(Cl)cnc2[nH]1 | binding |  | competition with immobilised ligand | 1 µM | remaining binding | 95% |
| Cc1ncc(C)n2nc(/C=C/c3nc(N4CCCC4)cc(N4CCOCC4)n3)nc12 | enzyme activity | inhibitor |  | 10 µM | inhibition | 6% |
| O=c1[nH]c2ccccc2n1C1CCN(Cc2ccc(-c3[nH]c4cc5ncnc5cc4nc3-c3ccccc3)cc2)CC1 | cell-free assay |  |  | 0.5 µM | remaining signal | 109% |
| Cn1cc(-c2cc(F)cc(N3CCn4c(cc5c4CCCC5)C3=O)c2CO)cc(Nc2ccc(N3CCN(C4COC4)CC3)cn2)c1=O | enzyme activity | inhibitor |  | 0.1 µM | inhibition | 12% |
| Cn1cncc1[C@](O)(COc1ccc(C#N)cc1-c1ccc(OC(F)(F)F)cc1)c1ccc(C#N)cc1 | cell-free assay |  | competition with immobilised ligand | 1 µM | remaining binding | 95% |
| Cn1cc(-c2cccc(N3CCc4c(sc5c4CC(C)(C)C5)C3=O)c2CO)cc(Nc2ccncn2)c1=O | enzyme activity | inhibitor |  | 1 µM | inhibition | -7% |
| Nc1ncc(-c2nc(N3CCOCC3)nc(N3CCOCC3)n2)c(C(F)F)n1 | binding |  | competition with immobilised ligand | 10 µM | remaining binding | 64% |
